One may read the bioavailability as the share of a dose that reaches the circulation, judged against a reference dose that is usually intravenous. Higher therefore signals good availability. A word on the IC50: it is the concentration at which inhibition is half-maximal.

The values below come from ChEMBL document CHEMBL1143246, “Design and synthesis of bicyclic pyrimidinones as potent and orally bioavailable HIV-1 integrase inhibitors” (J Med Chem, 2008).

Data set [1] has as its system Human immunodeficiency virus 1. Put plainly: Antiviral activity against HIV1 in human MT4 cell assessed as inhibition of virus spread in presence of 10% fetal bovine serum. In kind it is functional. The settings on record: Human immunodeficiency virus 1, MT4; read-out: CIC95. A digest of the protocol: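 Spread of HIV-1 infection in MT-4 human T-lymphoid cell culture with 10% fetal bovine serum; CIC95 is the concentration inhibiting spread by ≥95%; mean of at least three independent experiments.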

Data set [2] is described as follows: Plasma clearance in rat at 3 mg/kg, po or 3 mg/kg, iv. In kind it is ADME, organism-based. A digest of the protocol:
(§1)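 In vivo PK: iv dosing in DMSO/PEG400/H₂O mixtures, oral dosing as methylcellulose suspension. Half-life was taken after iv dosing; AUC and Cmax after po dosing.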

Data set [3] is described as follows: Oral bioavailability in rat at 3 mg/kg. Conditions: in vivo. It is filed as ADME, organism-based. In short, it runs like this:
as §1

In the next data set the test system is Liver. Put plainly: Metabolic stability in dog liver microsomes in presence of NADPH and UDPGA. It is filed as ADME, Canis lupus familiaris, Microsome. A digest of the protocol: (§2)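 Multiple time points over 1 h: compound 1 µM with liver microsomes 1 mg/mL, in the presence of both UDPGA and NADPH; degradation followed by LC/MS/MS.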
Data set [4] in a line: Protein binding in dog plasma. The settings on record: read-out: PPB (converted). It is filed as ADME, cell-free, Canis lupus familiaris. In short, it runs like this: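 Plasma protein binding measured by ultrafiltration after incubation at 37 °C for 1 h.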
Data set [5] in a line: Inhibition of recombinant HIV1 integrase strand transfer activity.
A short description of data set [6]: Protein binding in rat plasma. In kind it is ADME, cell-free. The settings on record: read-out: PPB (converted). In short, it runs like this: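 Plasma protein binding was measured by ultrafiltration after a 1 h incubation of compound in plasma at 37 °C.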
Data set [7] is described as follows: Plasma clearance in dog at 1 mg/kg, iv or 2 mg/kg, po. It is filed as ADME, organism-based, Canis lupus familiaris. A digest of the protocol: as §1
The next data set relates to Liver microsomes. In words: Metabolic stability in rat liver microsomes in presence of NADPH and UDPGA. In kind it is ADME, Microsome. A digest of the protocol: as §2
(In general: Liver microsomes are vesicles of endoplasmic reticulum, rich in cytochrome P450 enzymes.)

Data set [8] deals with Human immunodeficiency virus 1. In words: Antiviral activity against HIV1 in human MT4 cell assessed as inhibition of virus spread in presence of 50% normal human serum. It is filed as functional. Conditions: Human immunodeficiency virus 1, MT4; read-out: CIC95. In short, it runs like this: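 Spread of HIV-1 infection in MT-4 human T-lymphoid cell culture with 50% normal human serum; CIC95 is the concentration inhibiting spread by ≥95%; mean of at least three independent experiments.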

Data set [9] is described as follows: Oral bioavailability in dog at 2 mg/kg. In kind it is ADME, organism-based, Canis lupus familiaris. The settings on record: in vivo. A digest of the protocol: as §1
For another data set, the species on record is Homo sapiens. Put plainly: Protein binding in human plasma. Conditions: read-out: PPB (converted).

In the case of `CN1CCN(S(=O)(=O)N(C)[C@H]2CCCn3c2nc(C(=O)NCc2ccc(F)cc2)c(O)c3=O)CC1`, the IC95 in data set [1] and in data set [8] was 6 nM in each case. In addition, the clearance in [2] was 98 mL/min/kg; in [7], 23 mL/min/kg. This compound also registered a bioavailability in data set [3] of 15%. Also, the Stability with Liver is 8 µL/min/mg; in the data set with Liver microsomes, 10 µL/min/mg. In addition, the fraction unbound in [4] is 0.18; in [6], 0.24. The IC50 in data set [5] amounted to 7 nM.
On to `CN(C)S(=O)(=O)N(C)[C@H]1CCCn2c1nc(C(=O)NCc1ccc(F)cc1)c(O)c2=O`, for which the IC95 is 12 nM in data set [1] and 31 nM in data set [8]. In addition, the clearance in [2] came to 14 mL/min/kg; in data set [7], 3.8 mL/min/kg. The bioavailability in data set [3] came to 49%; in data set [9], 16%. In addition, the IC50 in [5] is 5 nM. Moreover, the fraction unbound in the data set filed under Homo sapiens is 0.13.
